Data on 3 compounds can be found in ChEMBL document CHEMBL2311429, “Design, synthesis and crystallographic analysis of nitrile-based broad-spectrum peptidomimetic inhibitors for coronavirus 3C-like proteases” (Eur J Med Chem, 2013).

For assay [1], the target named is Replicase polyprotein 1ab (Severe acute respiratory syndrome-related coronavirus, UniProt P0C6X7). The assay can be described thus: Inhibition of SARS coronavirus 3C-like protease pretreated for 5 mins before substrate addition by fluorimetry.
In assay [2] the target is T1, Caspase-3 (Homo sapiens) (UniProt P42574).
T1 sequence (whole entry): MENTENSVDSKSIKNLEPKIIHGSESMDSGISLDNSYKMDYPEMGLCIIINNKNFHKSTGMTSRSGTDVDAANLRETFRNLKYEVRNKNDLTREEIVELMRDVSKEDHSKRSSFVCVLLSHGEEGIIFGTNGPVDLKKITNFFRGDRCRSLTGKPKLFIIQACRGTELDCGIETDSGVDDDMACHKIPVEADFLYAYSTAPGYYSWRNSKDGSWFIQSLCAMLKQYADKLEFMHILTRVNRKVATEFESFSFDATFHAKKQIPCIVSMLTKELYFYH
Description: Inhibition of caspase3 (unknown origin) using Ac-DEVD-pNA as substrate at 0.5 to 256 uM after 90 mins by spectrophotometry.

Assay [3] can be described thus: Inhibition of […] bronchitis virus 3C-like protease pretreated for 5 mins before substrate addition by fluorimetry. In a few lines: (§1)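 3CL protease (0.5-1 μM) preincubated 5 min with inhibitor (0.5-256 μM), then 35 μM fluorescent-protein substrate added; cleavage followed by fluorescence. IC50 from four-parameter logistic fit of activity versus inhibitor concentration.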

Assay [4] in a line: Inhibition of human coronavirus HKU1 3C-like protease pretreated for 5 mins before substrate addition by fluorimetry. The method, boiled down: as §1
A short description of assay [5]: Inhibition of human coronavirus OC43 3C-like protease pretreated for 5 mins before substrate addition by fluorimetry. In a few lines: as §1
A short description of assay [6]: Inhibition of human coronavirus […] 3C-like protease pretreated for 5 mins before substrate addition by fluorimetry. Also on record: species or system Human coronavirus 229E. In a few lines:
as §1

Active and inactive are the calls of the source. The calls are words filed in the database; no cut-off is given here.

Broadly, the IC50 is the concentration at which inhibition is half-maximal. As to `Cc1cc(C(=O)N[C@@H](C)C(=O)N[C@H](C(=O)N[C@@H](CC(C)C)C(=O)N[C@H](C#N)CCC(N)=O)C(C)C)no1`, the IC50 in assay [1] stood at 49 µM.

In the case of `CC(C)C[C@H](NC(=O)[C@@H](NC(=O)[C@H](C)NC(=O)OCc1ccccc1)C(C)C)C(=O)N[C@H](C#N)CCC(N)=O`, in assay [2], the inhibition result was “inactive”. The concentration for half-maximal inhibition (IC50) in assay [3], in assay [4], in assay [5] and in assay [6] was 1.3 µM in each case.

As for `CC(C)C[C@H](NC(=O)[C@@H](NC(=O)[C@H](C)NC(=O)[C@H](CO)NC(=O)[C@@H](NC(=O)OCc1ccccc1)[C@@H](C)O)C(C)C)C(=O)N[C@H](C#N)CCC(N)=O`, the IC50 in assay [1] worked out at 39 µM.
